Measurements of several laboratories.
Protocols differ between the studies behind these lines.
Neuronal acetylcholine receptor; alpha3/beta4: Neuronal acetylcholine receptor; alpha3/beta4 (Rattus norvegicus, UniProt P04757+P12392)
HTR2B: 5-hydroxytryptamine receptor 2B (HTR2B, Homo sapiens, UniProt P41595)

| Structure (SMILES) | target | assay | setting | quantity | result |
| --- | --- | --- | --- | --- | --- |
| O=S(=O)(O)c1ccc2c(N=Nc3c(O)ccc4ccccc34)cccc2c1 | Bcl-2-related protein A1 (Mus musculus, UniProt Q07440, C113S/P104K) | ligand displacement, FP | – | IC50 | 32 µM |
| COc1ccc2[nH]c3c(c2c1)CCN(C)CC3 | Neuronal acetylcholine receptor; alpha3/beta4 | ion current, antagonist, two-electrode voltage clamp | oocytes | IC50 | 21.3 µM |
| CC[C@H](C)[C@H](NC(C)=O)C(=O)N[C@@H](CCC(=O)O)C(=O)N[C@H](C(=O)N[C@H](C=O)CC(=O)O)[C@@H](C)O | Caspase-4 (CASP4, Homo sapiens, UniProt P49662) | enzyme activity, inhibitor | – | IC50 | 0.555 µM |
| COc1ccc2c3c([nH]c2c1)CCN(C)CC3 | Neuronal acetylcholine receptor; alpha3/beta4 | ion current, antagonist, two-electrode voltage clamp | oocytes | IC50 | 31.4 µM |
| CC(C)N(CCc1c[nH]c2cccc(OC(=O)CCCC(=O)O)c12)C(C)C | HTR2B | ligand displacement, radioligand | – | IC50 | 3.6 µM |
| Cc1cc(-c2ccccc2)nnc1NCCN1CCNCC1 | HTR2B | calcium signal, antagonist, fluorescence | – | IC50 | 0.054 µM |
| COC(=O)c1cc(N(C)C(=O)c2ccn3ncc(-c4ccc(C(=O)O)cc4)c3c2)ccc1Cl | Rho-associated protein kinase 2 (ROCK2, Homo sapiens, UniProt O75116) | enzyme activity, inhibitor | – | IC50 | > 30 µM |
| Cn1ccc2cc3c(cc21)CCN3C(=O)Nc1cccnc1 | HTR2B | ligand displacement, radioligand | – | Ki | 0.0064 µM |
| CN(C)C(=N)N=C(N)N | speB (Escherichia coli, UniProt P60651) | enzyme activity, inhibitor, absorbance | pH 6.5 | Ki | 1180 µM |
| CNC(=O)c1ccc(-c2cnn3ccc(C(=O)N(C)c4ccc(Cl)c(C(=O)OC)c4)cc23)cc1 | HTR2B | cell-free assay | – | IC50 | > 30 µM |
